Experimental data as given in ChEMBL document CHEMBL3526077, “Prediction of human metabolism of FK3453 by aldehyde oxidase using chimeric mice transplanted with human or rat hepatocytes” (Drug Metab Dispos, 2012).

Assays:
Mus musculus [1] = assay: Drug metabolism in plasma of chimeric mouse transplanted with human hepatocytes treated with FK3453 at 3 mg/kg, iv as single dose; type: ADME, organism-based, Hepatocyte; parameters: dose 3 mg/kg, route intravenous
Method in brief: (§1)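 Pooled plasma from h-PXB or r-PXB mice after a 3 mg/kg i.v. dose was mixed with an equal volume of acetonitrile and centrifuged. Metabolites were profiled by C18 UPLC with ammonium formate/acetonitrile gradient, UV 254 nm, and Orbitrap MS/MS. Scored as detected or not detected.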

[2] = Retention time of the compound by UV/mass spectrometry; type: physicochemical
Method in brief: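 Retention time on Acquity BEH C18 column (1.7 µm, 2.1×100 mm). Mobile phase 5 mM ammonium formate with 5% acetonitrile against acetonitrile, at 0.2 mL/min. Gradient: 100:0 to 2.5 min, linear to 65:35 by 25 min, 10:90 to 27 min. Detection by UV at 254 nm and MS.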

Mus musculus [3] = assay: Drug metabolism in plasma of chimeric mouse transplanted with rat hepatocytes treated with FK3453 at 3 mg/kg, iv as single dose; type: ADME, organism-based, Hepatocyte; parameters: dose 3 mg/kg, route intravenous; method in brief: as §1

Drug metabolism (Mus musculus [1]): metabolite_detected
Retention_time [2]: 16.5 min
Drug metabolism (Mus musculus [3]): metabolite_detected
SMILES: CC(C)n1nc(-c2c(-c3ccccc3)nc(N)[nH]c2=O)ccc1=O
